Test [1] concerns AKT phosphorylation (pAKT) in platelet-rich plasma (PRP). In words: AKT phosphorylation in platelet-rich plasma. The format is in vivo, human. The method in brief: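 Oral single-dose run-in (Cycle 0, Day 1): citrated blood taken pre-dose and at 1, 2, 6, 24, 48 and 72 h, plus pre-dose on Cycle 1, Day 15. Spun 200 × g, 4°C, 15 min; PRP stabilised with phosphatase inhibitor, lysed with PMSF-containing buffer, snap-frozen. Phospho- and total AKT by quantitative electrochemiluminescent assay with recombinant active AKT standard curve per plate and spiked QC samples. p-AKT/total AKT expressed as % change from pre-treatment.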

The next test has as its system advanced solid tumors. The test is described as follows: Tumor response. The test is classed as in vivo, human. The method in brief:
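Response assessed by RECIST v1.1 using imaging at baseline and every two cycles in patients dosed orally, QD or BID, in 28-day cycles. Response data summarised with descriptive statistics.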

Test [2] concerns human tumor xenograft models with PIK3CA mutations. The conditions noted are these: in vivo; cited from earlier work.

Entries after “also recorded” stand apart in the source; their conditions may differ.

The values below come from article PMC4254850 (Clinical cancer research : an official journal of the …, 2014).

On to `CS(=O)(=O)N1CCc2c(-c3cnc(N)nc3)nc(N3CCOCC3)nc21` [CH5132799], for which, in test [1] (achieved at dose levels of 32 mg), the “Maximal inhibition of p-AKT in PRP compared to baseline” value is “approximately 50%”. Also, in test [1] (after single dose), the “Duration of target engagement (reduction in phosphorylation of AKT in PRP)” value is recorded as “less than 24 hours”. Further, in test [1] (p-AKT Ser473), the “Dose levels at which p-AKT was consistently reduced in PRP” value fell in the range of 8 to 96 mg. In addition, in test [1] (single dose, 2 hrs post-dose), the “Dose with significant inhibition of PI3K signalling (reduction of AKT phosphorylation) in PRP” value is listed as no less than 32 mg. Also, in the test with advanced solid tumors (48 mg BID), the “Response by GCIG CA125 criteria, patient with PIK3CA H1047R-mutated clear cell ovarian cancer” value is “partial response; also recorded: GCIG CA125 response” and the “Time on study of patient with GCIG CA125 response” value is 6 cycles. Moreover, the “Clinical response, heavily pre-treated patient with triple negative breast cancer (no PIK3CA or AKT mutations)” value in the test with advanced solid tumors (72 mg BID) was “marked symptomatic and objective improvement in their cutaneous skin lesions”. Moreover, in the test with advanced solid tumors (all patients), the “RECIST partial or complete responses” value is given as “no RECIST partial or complete responses” and the “Study participants with best response of stable disease by RECIST” value worked out at 21%. In addition, the Antitumor activity entry in test [2] was “significant antitumor activity”.
